Assay results from ChEMBL document CHEMBL5705889, “Novel mutant-selective EGFR kinase inhibitors against EGFR T790M” (Nature, 2009).
pIC50, pKd: −log10 of the molar value. The source made the active and inactive calls. The calls are words filed in the database; no cut-off is given here.

Legend:
[1] = target: T1, Mitogen-activated protein kinase; ERK1/ERK2 (Homo sapiens) (UniProt P27361+P28482); assay: Inhibition of ERK1/2 phosphorylation in human PC9 Gefitinib-resistant (GR) cells at 0.01 to 1 uM incubated for 16 hrs by immunoblot analysis; type: cell-based; conditions: PC9 Gefitinib-resistant (GR) cell, dose 0.01-1 µM
[2] = target: T1, Mitogen-activated protein kinase; ERK1/ERK2 (Homo sapiens); assay: Inhibition of ERK1/2 phosphorylation in human NCI-H1975 cells at 0.01 to 1.0 uM incubated for 16 hrs by immunoblot analysis; type: cell-based; conditions: dose 0.01-1 µM
[3] = Drug concentration in mouse plasma at 10 mg/kg, po administered as single dose and measured after 6 hrs; type: ADME, organism-based
[4] = Tmax in mouse at 10 mg/kg, po administered as single dose; type: ADME, organism-based; conditions: in vivo
[5] = Drug concentration in mouse plasma at 10 mg/kg, po administered as single dose and measured after 8 hrs; type: ADME, organism-based
[6] = Drug concentration in mouse plasma at 10 mg/kg, po administered as single dose and measured after 1 hrs; type: ADME, organism-based
Mus musculus [7] = assay: Invivo antitumor activity in transgenic mouse harboring EGFR L858R/T790M mutant assessed as increase in fibrosis at 25 mg/kg administered via gavage for 2 weeks by H&E staining based analysis; type: functional, organism-based
Outline: (§1)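 EGFR-TL (L858R/T790M) or exon19 deletion-T790M (TD) inducible bitransgenic mice dosed by oral gavage daily at 25 mg/kg; vehicle 10% 1-methyl-2-pyrrolidinone:90% PEG-300. Tumors followed by MRI; lung histology by standard protocols.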

PC-9 = assay: Prevention of EGFR T790M mutant development in human PC-9 cells harboring delE746_A750 mutant assessed as reduction in resistant cells with T790M mutant at 1 uM; type: functional, cell-based
BaF3 [8] = assay: Prevention of EGFR T790M mutant development in mouse BaF3 cells harboring delE746_A750 mutant assessed as reduction in resistant clones with T790M mutant at 0.001 to 1 uM; type: functional, cell-based; conditions: dose 0.001-1 µM
Outline: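 Ba/F3 cells with EGFR L858R or delE746_A750 mutagenized with N-ethyl-N-nitrosourea, then expanded in 100 nM or 1 μM inhibitor; resistant clones isolated and characterized for EGFR T790M.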

cells = type: functional, cell-based; conditions: Homo sapiens, Gefitinib-resistant PC9, 72 h
Mus musculus [9] = assay: Invivo antitumor activity in transgenic mouse harboring EGFR del19/T790M mutant assessed as remodelling/scarring at 25 mg/kg administered via gavage for 2 weeks by H&E staining based analysis; type: functional, organism-based; outline: as §1
Mus musculus [10] = assay: In vivo antitumor activity in transgenic mouse harboring EGFR delE746_A750/T790M mutant assessed as decrease in Ki67 positive cells at 25 mg/kg administered via gavage for 2 weeks by immunohistochemical analysis; type: functional, organism-based
Outline: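 Transgenic EGFR T790M mutant mice were given daily gavage at 25mg/kg in 10% 1-methyl-2-pyrrolidinone:90% PEG-300 vehicle, alongside vehicle-alone controls. Tumor tissue was immunostained by standard protocols, and TUNEL-positive and Ki67-positive cells were counted.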

Mus musculus [11] = assay: Invivo antitumor activity in transgenic mouse harboring EGFR L858R/T790M mutant assessed as remodelling/scarring at 25 mg/kg administered via gavage for 2 weeks by H&E staining based analysis; type: functional, organism-based; outline: as §1
[12] = target: Serine/threonine-protein kinase PLK4 (Homo sapiens, UniProt O00444); assay: Binding affinity to PLK4 (unknown origin) assessed as dissociation constant
[13] = MRT in mouse at 10 mg/kg, po administered as single dose; type: ADME, organism-based; conditions: in vivo
Mus musculus [14] = assay: Invivo antitumor activity in transgenic mouse harboring EGFR L858R/T790M mutant assessed as reduction in nodule remnants in tumor at 25 mg/kg administered via gavage for 2 weeks by H&E staining based analysis; type: functional, organism-based; outline: as §1
BaF3 [15] = assay: cells; type: functional, cell-based; conditions: Mus musculus, BaF3, 72 h
Mus musculus [16] = assay: Invivo antitumor activity in transgenic mouse harboring EGFR L858R/T790M mutant assessed as reduction in small residual nodules in tumor at 25 mg/kg administered via gavage for 2 weeks by H&E staining based analysis; type: functional, organism-based; outline: as §1
[17] = Drug concentration in mouse plasma at 1 mg/kg, iv administered as single dose and measured after 8 hrs; type: ADME, organism-based
[18] = target: Serine/threonine-protein kinase DCLK3 (Homo sapiens, UniProt Q9C098); assay: Binding affinity to DCAMKL3 (unknown origin) assessed as dissociation constant
Sequence of Serine/threonine-protein kinase DCLK3 (Q9C098 whole entry): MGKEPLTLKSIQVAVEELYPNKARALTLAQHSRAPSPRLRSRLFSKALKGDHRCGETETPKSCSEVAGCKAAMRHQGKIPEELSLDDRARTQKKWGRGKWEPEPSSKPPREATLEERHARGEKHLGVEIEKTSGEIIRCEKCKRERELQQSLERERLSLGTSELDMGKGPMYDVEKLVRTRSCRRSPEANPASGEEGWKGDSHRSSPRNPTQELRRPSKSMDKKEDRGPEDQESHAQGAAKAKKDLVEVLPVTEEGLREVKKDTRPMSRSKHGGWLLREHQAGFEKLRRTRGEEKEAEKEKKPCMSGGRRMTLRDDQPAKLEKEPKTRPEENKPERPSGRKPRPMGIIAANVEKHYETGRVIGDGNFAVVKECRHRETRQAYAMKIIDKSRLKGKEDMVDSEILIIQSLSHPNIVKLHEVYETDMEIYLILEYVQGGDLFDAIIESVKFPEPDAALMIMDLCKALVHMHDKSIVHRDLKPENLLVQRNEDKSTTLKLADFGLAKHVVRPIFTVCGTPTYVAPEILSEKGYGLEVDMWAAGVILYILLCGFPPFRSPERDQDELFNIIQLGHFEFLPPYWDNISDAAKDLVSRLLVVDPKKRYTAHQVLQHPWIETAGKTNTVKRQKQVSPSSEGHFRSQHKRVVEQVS

T1 sequence (P27361 whole entry, looked up): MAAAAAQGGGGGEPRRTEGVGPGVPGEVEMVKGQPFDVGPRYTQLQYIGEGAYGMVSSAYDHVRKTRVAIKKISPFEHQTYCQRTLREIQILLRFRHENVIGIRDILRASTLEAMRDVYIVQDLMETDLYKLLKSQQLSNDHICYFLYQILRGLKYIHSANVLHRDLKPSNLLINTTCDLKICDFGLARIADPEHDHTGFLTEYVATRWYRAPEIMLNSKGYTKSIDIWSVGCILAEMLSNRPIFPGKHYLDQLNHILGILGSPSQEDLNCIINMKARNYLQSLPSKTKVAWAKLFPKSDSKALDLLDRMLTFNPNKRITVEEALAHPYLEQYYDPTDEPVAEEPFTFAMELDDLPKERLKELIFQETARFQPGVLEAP
T1 sequence (P28482 whole entry, looked up): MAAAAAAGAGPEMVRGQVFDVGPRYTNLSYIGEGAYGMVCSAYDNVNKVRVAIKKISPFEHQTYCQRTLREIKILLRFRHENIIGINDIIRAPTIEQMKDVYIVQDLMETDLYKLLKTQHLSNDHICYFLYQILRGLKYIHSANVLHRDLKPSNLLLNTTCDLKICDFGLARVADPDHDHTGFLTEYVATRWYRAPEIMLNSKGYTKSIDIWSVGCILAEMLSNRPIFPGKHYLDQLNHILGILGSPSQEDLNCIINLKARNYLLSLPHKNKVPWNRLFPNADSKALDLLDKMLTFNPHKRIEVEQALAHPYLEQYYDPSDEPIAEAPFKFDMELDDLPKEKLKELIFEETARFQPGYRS
Sequence of Serine/threonine-protein kinase PLK4 (O00444 whole entry): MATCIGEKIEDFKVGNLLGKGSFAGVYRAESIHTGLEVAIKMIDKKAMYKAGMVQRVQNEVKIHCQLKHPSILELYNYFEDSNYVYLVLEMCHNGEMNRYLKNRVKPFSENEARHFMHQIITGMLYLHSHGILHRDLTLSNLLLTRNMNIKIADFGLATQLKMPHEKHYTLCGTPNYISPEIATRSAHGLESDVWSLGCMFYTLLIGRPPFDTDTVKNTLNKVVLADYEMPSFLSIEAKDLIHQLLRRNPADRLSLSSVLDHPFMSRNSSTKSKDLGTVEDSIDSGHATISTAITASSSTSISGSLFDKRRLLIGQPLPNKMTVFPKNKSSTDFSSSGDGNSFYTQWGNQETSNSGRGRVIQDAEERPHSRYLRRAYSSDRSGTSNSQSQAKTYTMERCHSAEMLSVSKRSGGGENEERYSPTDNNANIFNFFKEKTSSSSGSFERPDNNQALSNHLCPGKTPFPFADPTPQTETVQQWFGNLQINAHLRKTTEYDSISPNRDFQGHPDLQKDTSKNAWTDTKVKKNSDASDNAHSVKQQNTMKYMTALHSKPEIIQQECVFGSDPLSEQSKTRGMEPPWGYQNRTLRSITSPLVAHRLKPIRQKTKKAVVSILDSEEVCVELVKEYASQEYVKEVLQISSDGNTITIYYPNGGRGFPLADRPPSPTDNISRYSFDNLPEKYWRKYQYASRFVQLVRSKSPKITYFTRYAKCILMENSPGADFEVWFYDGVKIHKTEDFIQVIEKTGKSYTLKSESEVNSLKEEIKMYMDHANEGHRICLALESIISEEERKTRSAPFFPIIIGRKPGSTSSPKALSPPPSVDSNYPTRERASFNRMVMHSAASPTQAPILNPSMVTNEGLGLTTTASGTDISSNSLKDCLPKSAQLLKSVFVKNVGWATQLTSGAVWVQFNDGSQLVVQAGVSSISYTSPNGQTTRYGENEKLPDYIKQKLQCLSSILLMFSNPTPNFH

C=CC(=O)Nc1cccc(Oc2nc(Nc3ccc(N4CCN(C)CC4)cc3OC)ncc2Cl)c1
inhibition [1]: Active
inhibition [2]: Active
concentration at 6 h [3]: 140 ng/mL
Tmax [4]: 0.25 h
concentration at 8 h [5]: 59.2 ng/mL
concentration at 1 h [6]: 340 ng/mL
Activity (Mus musculus [7]): Active
Activity (PC-9): Active
Activity (BaF3 [8]): Active
pIC50 (cells): 7.33
Activity (Mus musculus [9]): Active
Activity (Mus musculus [10]): Active
Activity (Mus musculus [11]): Active
pKd [12]: 7.00
MRT [13]: 3.98 h
Activity (Mus musculus [14]): Active
pIC50 (BaF3 [15]): 8.70
Activity (Mus musculus [16]): Active
concentration at 8 h [17]: 8 ng/mL
pKd [18]: 6.04
